# From paper PMC12103582 (Nature Communications, 2025)
# Key:
# [1] = system: postoperative pain in patients who underwent elective abdominal surgery; assay: HSK21542-303 phase 3 trial: efficacy; type: in vivo, human; settings: for SPID0–12h, LS mean (SE): 1.0 μg/kg (tramadol 50 mg/dose) i.v. at 0, 8, 16 h; for Time to rescue analgesic initiation, P25 (95% CI): 25th percentile; for Cumulative rescue analgesic dose 0–12h / Cumulative rescue analgesic dose 0–24 h: flurbiprofen axetil i.v.; for Cumulative rescue analgesic dose 0–12h / Cumulative rescue analgesic dose 0–24 h / Duration of analgesic effect / Patient satisfaction score / Physician satisfaction score: mean (SD); for Rescue analgesic received 0–12h, n (%) / Rescue analgesic received 0–24 h, n (%): rescue flurbiprofen axetil 50 mg i.v.; for NRS ≤3 12 h, n (%) / NRS ≤3 24 h, n (%): resting pain; for Patient satisfaction score / Physician satisfaction score: scale 0–10 at 24 h
# [2] = cited from earlier work
# [3] = system: patients who underwent elective abdominal surgery; assay: HSK21542-303: safety; type: in vivo, human
# Outline: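 First dose given by i.v. pump within 10 min of randomization and a resting NRS ≥4 (within 4 h postsurgery); three doses 8 h ±15 min apart. Rescue flurbiprofen axetil 50 mg i.v. Antiemetic on demand only, tropisetron 2.5 mg preferred. TEAEs graded by CTCAE v5.0, with labs, ECG and vital signs over an 8-day follow-up.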
# [4] = HSK21542-303, FAS, flurbiprofen axetil 50 mg i.v.
# [5] = HSK21542-303, follow-up period, arms taken as HSK21542 vs tramadol vs placebo
structure (smiles),measurement,setting,value
"COc1cccc(C2(O)CCCCC2CN(C)C)c1 (stereo not drawn) [Tramadol, tramadol]",patients with NRS ≤3 within 12 h,"[1]; HSK21542-303, FAS",51.2%
same,patients with NRS ≤3 within 24 h,"[1]; HSK21542-303, FAS",48.1%
same,"SPID0–12h, LS mean (SE)","[1]; HSK21542-303, FAS",−28.7 (1.11)
same,"Time to rescue analgesic initiation, P25 (95% CI)","[1]; HSK21542-303, FAS","1.17 (0.53, 4.57) h"
same,patients who received rescue analgesics within 0–12 h after first dose,[1]; [4],34.1%
same,patients who received rescue analgesics within 0–24 h after first dose,[1]; [4],35.7%
same,Cumulative rescue analgesic dose 0–12h,"[1]; HSK21542-303, FAS",26.7 (44.21) mg
same,Cumulative rescue analgesic dose 0–24 h,"[1]; HSK21542-303, FAS",29.3 (46.78) mg
same,Duration of analgesic effect,"[1]; HSK21542-303, FAS",21.3 (5.46) h
same,"Rescue analgesic received 0–12h, n (%)","[1]; HSK21542-303, FAS",44 (34.1) n (%)
same,"Rescue analgesic received 0–24 h, n (%)","[1]; HSK21542-303, FAS",46 (35.7) n (%)
same,"NRS ≤3 12 h, n (%)","[1]; HSK21542-303, FAS",66 (51.2) n (%)
same,"NRS ≤3 24 h, n (%)","[1]; HSK21542-303, FAS",62 (48.1) n (%)
same,Patient satisfaction score,"[1]; HSK21542-303, FAS",8.5 (1.58)
same,Physician satisfaction score,"[1]; HSK21542-303, FAS",8.4 (1.42)
same,"SPID0–12h, LS mean (SE)","[1]; HSK21542-303, PPS",−29.8 (0.99)
same,"Time to rescue analgesic initiation, P25 (95% CI)","[1]; HSK21542-303, PPS","1.89 (0.60, 12.73) h"
same,Cumulative rescue analgesic dose 0–12h,"[1]; HSK21542-303, PPS",23.3 (39.39) mg
same,Cumulative rescue analgesic dose 0–24 h,"[1]; HSK21542-303, PPS",26.0 (42.68) mg
same,Duration of analgesic effect,"[1]; HSK21542-303, PPS",22.4 (3.09) h
same,"Rescue analgesic received 0–12h, n (%)","[1]; HSK21542-303, PPS",39 (32.5) n (%)
same,"Rescue analgesic received 0–24 h, n (%)","[1]; HSK21542-303, PPS",41 (34.2) n (%)
same,"NRS ≤3 12 h, n (%)","[1]; HSK21542-303, PPS",63 (52.5) n (%)
same,"NRS ≤3 24 h, n (%)","[1]; HSK21542-303, PPS",59 (49.2) n (%)
same,Patient satisfaction score,"[1]; HSK21542-303, PPS",8.5 (1.59)
same,Physician satisfaction score,"[1]; HSK21542-303, PPS",8.4 (1.43)
same,excretion,[2],mainly excreted via the kidneys
same,incidence of nausea,[3]; HSK21542-303,41.9%
same,incidence of vomiting,[3]; HSK21542-303,38.0%
same,patients administered antiemetics within 24 h post first dose,[3]; HSK21542-303,54 (41.9%) n (%)
same,patients with TEAEs that led to study withdrawal,[3]; HSK21542-303,two
same,Anemia,"[3]; HSK21542-303, safety set",16 (12.4) n (%)
same,Decreased lymphocyte count,"[3]; HSK21542-303, safety set",0 n (%)
same,Decreased serum potassium,"[3]; HSK21542-303, safety set",3 (2.3) n (%)
same,Decreased thyroid-stimulating hormone,"[3]; HSK21542-303, safety set",0 n (%)
same,Drug-related TEAE,"[3]; HSK21542-303, safety set",74 (57.4) n (%)
same,Fever,"[3]; HSK21542-303, safety set",10 (7.8) n (%)
same,Hematuria,"[3]; HSK21542-303, safety set",2 (1.6) n (%)
same,Hypokalemia,"[3]; HSK21542-303, safety set",10 (7.8) n (%)
same,Inflammation,"[3]; HSK21542-303, safety set",1 (0.8) n (%)
same,Nausea,"[3]; HSK21542-303, safety set",54 (41.9) n (%)
same,SAE,"[3]; HSK21542-303, safety set",1 (0.8) n (%)
same,Vomiting,"[3]; HSK21542-303, safety set",49 (38.0) n (%)
same,Any AE,"[3]; HSK21542-303, safety set, 1.0 μg/kg (tramadol 50 mg/dose) i.v. at 0, 8, 16 h",108 (83.7) n (%)
same,SAE,"[3]; HSK21542-303, safety set, listed as tramadol",One
same,abnormal diastolic blood pressure,[3]; [5],0 cases
same,abnormal heart rate,[3]; [5],1 case
same,abnormal systolic blood pressure,[3]; [5],0 case
